pEC50: −log10 of the molar value.

Series [1] deals with Hepatitis C virus. Briefly: Antiviral activity against HCV genotype 2a infected in human Huh7.5-FGR-JC1-Rluc2A replicon cells assessed as inhibition of viral RNA replication at 50 uM measured after 48 hrs by luciferase reporter gene assay relative to control. It is filed as functional, Hepacivirus hominis. Conditions: Huh-7, 48 h. In short, it runs like this:
(§1)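 Replicon cells (gt1b firefly luciferase; gt2a Renilla luciferase) in DMEM/10% FBS with G418, ~1 × 10^4 cells/well, dosed 12 h after seeding with 50 µM compound or DMSO (1% final) for 48 h at 37 °C. Cells were PBS-washed and luciferase read; % inhibition was taken versus DMSO-treated cells, mean±SD, n=3.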
(In general: Replicon systems follow genome replication, usually without infectious particles.)

Series [2] is described as follows: Selectivity index, ratio of CC50 for human Huh7.5 cells to EC50 for HCV genotype 1b infected in human Huh7/Rep-Feo1b replicon cells. More on the design: species or system Huh-7.
Series [3] concerns Hepatitis C virus. Briefly: Antiviral activity against HCV genotype 1b infected in human Huh7/Rep-Feo1b replicon cells assessed as inhibition of viral RNA replication at 50 uM measured after 48 hrs by luciferase reporter gene assay relative to control. It is filed as functional, Hepacivirus hominis. Conditions: Huh-7, 48 h. In short, it runs like this: as §1
Series [4] is described as follows: Selectivity index, ratio of CC50 for human Huh7.5 cells to EC50 for HCV genotype 2a infected in human Huh7.5-FGR-JC1-Rluc2A replicon cells. More on the design: species or system Huh-7.
Series [5] has as its system Hepatitis C virus. Kind of series: Antiviral activity against HCV genotype 2a infected in human Huh7.5-FGR-JC1-Rluc2A replicon cells assessed as inhibition of viral RNA replication incubated for 48 hrs by luciferase reporter gene assay. It is filed as functional, cell-based, Hepacivirus hominis. Conditions: Huh-7, 48 h. The gist of the method: (§2)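 EC50 from concentration-response in replicon cells (gt1b firefly, gt2a Renilla luciferase reporter) maintained with G418. Compound added 12 h post-seeding (~1 × 10^4 cells/well), 48 h exposure, DMSO 1% final. Luciferase was compared with DMSO controls; the value is the mean ± SD of three independent 8-12 point quarter-log dilution series, calculated with CalcuSyn.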

Series [6] concerns Hepatitis C virus. Briefly: Antiviral activity against HCV genotype 1b infected in human Huh7/Rep-Feo1b replicon cells assessed as inhibition of viral RNA replication measured after 48 hrs by luciferase reporter gene assay. It is filed as functional, cell-based, Hepacivirus hominis. Conditions: Huh-7, 48 h. The gist of the method:
as §2

Series [7] is described as follows: Cytotoxicity against human Huh7.5 cells measured after 48 hrs by MTS assay. It is filed as toxicity, cell-based, Huh-7. Conditions: for CC50 at 48 h: Huh7.5 cells; for Activity: huh-7, 48 h. In short, it runs like this: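 Parental Huh7.5 cells were treated 12 h after seeding with 8-10 dilutions of compound or DMSO (1% final) for 48 h at 37 °C. Viability was read by MTS bioreduction to formazan. CC50 is the concentration halving the MTS signal, mean ± SD of three independent experiments.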
On the technique in general: Formazan colour is commonly taken as a measure of viable cells.

Series [8] concerns Hepatitis C virus. Kind of series: Antiviral activity against Hepatitis C virus genotype 1b infected in human MH14 cells assessed as inhibition of viral RNA replication after 48 hrs by quantitative RT-PCR analysis. It is filed as functional, cell-based. In short, it runs like this: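 MH-14 cells carrying HCV subgenomic replicons, in 12-well plates, were treated with a range of concentrations or DMSO 12 h after seeding. Cellular HCV RNA was quantified by qRT-PCR with HCV-specific primers, using β-actin primers as reference.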

`CCOC(=O)[C@@H]1C[C@@H]2C(=O)CCCC[C@@H]2N1C(=O)c1ccccc1` (racemic): the inhibition (usually how much of the control response was suppressed) at 50 µM in series [1] worked out at 95%; in series [3], 59%. The figures for the “Ratio CC50/EC50” value in series [2] and in series [4] were over 13.4 and over 13.9, respectively. For the same compound, the pEC50 (commonly the negative decadic logarithm of the EC50, by convention in mol/L) in series [5] was 4.84; in series [6], 4.83. Besides, the CC50 (usually the concentration giving 50% cytotoxicity) at 48 h in series [7] is over 200 µM.

On to `CCOC(=O)[C@@H]1C[C@@H]2C(=O)CCCC[C@@H]2N1S(=O)(=O)c1ccc(C(C)(C)C)cc1` (racemic), for which the inhibition at 50 µM in series [1] was found to be 94%; in series [3], 49%. For the same compound, the “Ratio CC50/EC50” value in series [2] is listed as over 5.8; in series [4], over 15.4. In addition, the figures for the pEC50 in series [5] and in series [6] were 4.89 and 4.46, respectively. This compound yielded a half-maximal cytotoxic concentration (CC50) at 48 h in series [7] of over 200 µM.

Regarding `O=C1CCCC[C@H]2[C@H]1[C@@H](c1ccccc1)CN2Cc1ccccc1` (racemic), the results for the inhibition at 50 µM in series [1] and in series [3] were 96% and 71%, respectively. The “Ratio CC50/EC50” value in series [2] was 17.3; in series [4], 29.2. Moreover, the pEC50 in series [5] was 5.34; in series [6], 5.11. Also, half-maximal cytotoxicity in series [7] (CC50 at 48 h) was put at 134 µM. In series [7], this compound had an Activity of 85%.

In the case of `CCOC(=O)[C@@H]1C[C@@H]2C(=O)CCCC[C@H]2N1S(=O)(=O)c1ccc(C)cc1` (racemic), the inhibition at 50 µM in series [1] was 91%; in series [3], 51%. In addition, the results for the “Ratio CC50/EC50” value in series [2] and in series [4] were 3.4 and 22.9, respectively. For the same compound, the figures for the pEC50 in series [5] and in series [6] were 5.06 and 4.23, respectively. Moreover, in series [7], the CC50 at 48 h was over 200 µM.

On to `CCOC(=O)[C@H]1C[C@H]2C(=O)CCCC[C@H]2N1S(=O)(=O)c1ccc(C)cc1` (racemic), for which the inhibition at 50 µM in series [1] came to 84%; in series [3], 89%. Besides, the results for the “Ratio CC50/EC50” value in series [2] and in series [4] were over 28.2 and over 32.8, respectively. The figures for the pEC50 in series [5] and in series [6] were 5.21 and 5.15, respectively. Moreover, the CC50 at 48 h in series [7] is over 200 µM. The compound also returned an Activity in series [7] of 77%.

As to `CCOC(=O)[C@@H]1C[C@]2(C)C(=O)CCCC[C@@H]2N1S(=O)(=O)c1ccc(C)cc1` (racemic), the values for the inhibition at 50 µM in series [1] and in series [3] were 76% and 50%, respectively. Also, the “Ratio CC50/EC50” value in series [2] came out at 4.1; in series [4] it was 14.1. Further, the pEC50 was 4.85 in series [5] and 4.31 in series [6]. In series [7], this compound yielded a CC50 at 48 h of over 200 µM.

Consider `CCOC(=O)[C@@H]1C[C@@H]2/C(=N/O)CCCC[C@@H]2N1S(=O)(=O)c1ccc(C)cc1` (racemic), for which the inhibition at 50 µM in series [1] turned out to be 66%; in series [3], 63%. The “Ratio CC50/EC50” value in series [2] was found to be 7.9; in series [4], 13.1. For the same compound, the pEC50 in series [5] was 4.82; in series [6] it was 4.60. In series [7], the half-maximal cytotoxic concentration (CC50) at 48 h was over 200 µM.

As to `CCOC(=O)[C@@H]1C[C@@H]2/C(=N/Nc3ccccc3)CCCC[C@@H]2N1S(=O)(=O)c1ccc(C)cc1` (racemic), the inhibition at 50 µM was 70% in series [1] and 88% in series [3]. Moreover, the “Ratio CC50/EC50” value in series [2] worked out at 112.4; in series [4] it was 44.2. Moreover, the pEC50 in series [5] was 5.35; in series [6], 5.74; in series [8] (MH14, 48 h) it was 5.42. This compound also came in with a CC50 at 48 h in series [7] of over 200 µM. The inhibition entry in series [8] (Hepacivirus hominis) was “Dose-dependent effect”.

In the case of `CCOC(=O)[C@@H]1C[C@@H]2[C@@H](OC(C)=O)CCCC[C@@H]2N1S(=O)(=O)c1ccc(C)cc1` (racemic), the inhibition at 50 µM in series [1] is 73%; in series [3] it was 60%. Further, the “Ratio CC50/EC50” value in series [2] is 7.3; in series [4], 7.7. Moreover, the pEC50 in series [5] was 4.59; in series [6], 4.57. For the same compound, the CC50 at 48 h in series [7] was over 200 µM.

As for `CCOC(=O)[C@@H]1C[C@@H]2/C(=N/NC(N)=S)CCCC[C@@H]2N1S(=O)(=O)c1ccc(C)cc1` (racemic), the inhibition at 50 µM in series [1] stood at 58%; in series [3], 66%. For the same compound, the figures for the “Ratio CC50/EC50” value in series [2] and in series [4] were 14 and 17.3, respectively. Besides, the pEC50 was 4.94 in series [5] and 4.84 in series [6]. For the same compound, the CC50 at 48 h in series [7] was over 200 µM.

(Values after ChEMBL document CHEMBL3865803, “Bicyclic octahydrocyclohepta[b]pyrrol-4(1H)one derivatives as novel selective anti-hepatitis C virus agents” (Eur J Med Chem, 2016).)
